In ChEMBL document CHEMBL1121913, “Inactivation of liver alcohol dehydrogenases and inhibition of ethanol metabolism by ambivalent active-site-directed reagents” (J Med Chem, 1981):

How the values were obtained:
[1] = biological target: T1, Alcohol dehydrogenase (Equus caballus) (UniProt P00327+P00328); assay: The compound was tested for the ability to inactivate horse liver alcohol dehydrogenase in the presence of 1 mM NAD+k
[2] = biological target: T2, Alcohol dehydrogenase (Homo sapiens) (UniProt P07327+P08319+P00325+P00326+P40394+P11766+P28332); assay: The compound was tested for the ability to inactivate human liver alcohol dehydrogenase in the absence of NAD+K
Method in brief: (§1)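 Human liver ADH, purified on carboxymethyl- and DEAE-cellulose plus (NH₄)₂SO₄ (60%) with 5% ethanol throughout, ethanol dialysed out. Inactivation at 25 °C in 0.1 M Na₂P₂O₇, pH 8, enzyme about 0.2 mg/mL, 0.2 mM reagent; NAD⁺ added 1 min before reagent where used. Apparent second-order constant calculated assuming first order in reagent.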

[3] = biological target: T2, Alcohol dehydrogenase (Homo sapiens); assay: The compound was tested for the ability to inactivate human liver alcohol dehydrogenase in the presence of 1 mM NAD+k; method in brief: as §1
[4] = The compound was tested for the ability to inactivate mouse liver alcohol dehydrogenase in the absence of NAD+K
Method in brief: (§2)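 Mouse liver ADH, fourfold purified ((NH₄)₂SO₄ 45–65% cut, DEAE-cellulose), incubated at about 0.2 mg/mL with 0.2 mM reagent in 0.1 M Na₂P₂O₇ pH 8, 25 °C; coenzyme, when present, added 1 min before inactivator. Apparent second-order rate constant derived assuming reaction first order in reagent.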

[5] = The compound was tested for the ability to inactivate mouse liver alcohol dehydrogenase in the presence of 1 mM NAD+K; method in brief: as §2
[6] = The compound was tested for the ability to inactivate rat liver alcohol dehydrogenase in the absence of NAD+K
Method in brief: (§3)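 Rat liver enzyme purified 15-fold ((NH₄)₂SO₄ 35–75%, DEAE-cellulose). Inactivation with 0.2 mM reagent, 0.1 M pyrophosphate buffer pH 8, 25 °C, enzyme near 0.2 mg/mL; NAD⁺ preincubated 1 min with enzyme before reagent addition. Apparent second-order constants computed on assumption of first-order dependence on reagent.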

[7] = The compound was tested for the ability to inactivate rat liver alcohol dehydrogenase in the presence of 1 mM NAD+K; method in brief: as §3
[8] = biological target: T1, Alcohol dehydrogenase (Equus caballus); assay: The compound was tested for the ability to inactivate horse liver alcohol dehydrogenase in the absence of NAD+k
[9] = biological target: T1, Alcohol dehydrogenase (Equus caballus); assay: The compound was tested for the ability to inactivate horse liver alcohol dehydrogenase in the presence of 1 mM NAD+(K
[10] = (§4) The compound was tested for the ability to inactivate horse liver alcohol dehydrogenase in the presence of 0.2 mM NAD+K
[11] = biological target: T1, Alcohol dehydrogenase (Equus caballus); assay: as §4
[12] = Percent inhibition of Alcohol dehydrogenase activity in mice liver at dose 0.13 mmol/kg; format: tissue-based
Method in brief: (§5)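 Male Swiss-Webster mice (20–25 g), fed, given one ip dose of reagent suspended in sterile 0.9% saline, then ethanol 3 g/kg ip (40% w/v in saline) 22–24 h later. Liver removed once blood ethanol approached zero, chilled, homogenized, clarified by centrifugation. ADH activity taken as initial-velocity difference, ethanol/NAD⁺ assay minus same assay with 10 mM pyrazole, per mg protein. Four or five mice per group.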

[13] = (§6) Percent inhibition of Alcohol dehydrogenase activity in rat liver at dose 0.13 mmol/kg; format: tissue-based
Method in brief: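 Male Sprague-Dawley rats (160–200 g), two per experiment; compound suspended in sterile 0.9% saline, single i.p. dose 22–24 h before i.p. ethanol 2 g/kg (40% w/v in saline). Tail-vein blood ethanol by GC (1-propanol internal standard); elimination rate = β slope × dose/extrapolated zero-time level. Liver ADH afterwards: homogenate activity with ethanol/NAD⁺ minus 10 mM pyrazole control, per mg protein.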

[14] = biological target: T1, Alcohol dehydrogenase (Equus caballus); assay: The compound was tested for the ability to inactivate horse liver alcohol dehydrogenase in the absence of NAD+(K
Mus musculus [15] = assay: (§7) Percent inhibition of rate of ethanol metabolism in mice at dose 0.13 mmol/kg; format: functional
Method in brief: (§8)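 Mice (male Swiss-Webster, fed) dosed ip with reagent in saline 22–24 h before ethanol 3 g/kg ip. Tail-vein blood (5 µL) deproteinized with Ba(OH)₂/ZnSO₄, 1-propanol internal standard, analyzed by GC with flame-ionization detection. Elimination slope fitted excluding absorption (1–2 h), multiplied by r (dose / theoretical zero-time blood level) to give metabolic rate. Four or five mice per group.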

Mus musculus [16] = assay: Percent inhibition of recovery of rotarod performance in mice at dose 0.13 mmol/kg; format: functional
Method in brief: (§9)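 Mice trained to hang on a 2-cm rod rotating at 7 rpm, two 15-min periods. Reagent given ip 22 h before ethanol 3 g/kg; five mice per dose, five vehicle controls. Impairment = 100(15 − minutes on rod)/15, probit-transformed; t1/2 for regaining 50% performance by regression. Inhibition = [t1/2(treated) − t1/2(control)]/t1/2(treated).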

[17] = Toxic effect in mice; format: toxicity, organism-based; conditions: mouse, in vivo
Method in brief: (§10)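 Male Swiss-Webster mice (20–25 g); single i.p. dose of compound suspended in sterile 0.9% saline. Acute lethality scored over 24 h; LD₅₀ with limits at p ≤ 0.05 from three doses on 15 mice.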

[18] = Toxic effect in rats; format: toxicity, organism-based; conditions: rat, in vivo
Method in brief: (§11)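 Male Sprague-Dawley rats (160–200 g), two per dose; single i.p. dose of compound suspended in sterile 0.9% saline. Acute lethality scored over 24 h after dosing.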

Rattus norvegicus [19] = assay: Percent inhibition of rate of ethanol metabolism in rats at dose 0.13 mmol/kg; format: functional
Method in brief: (§12)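 Rats (male Sprague-Dawley, fed) pretreated ip with reagent suspended in saline 22–24 h before ethanol 2 g/kg ip. Serial 5 µL tail-vein samples, Ba(OH)₂/ZnSO₄ deproteinization with 1-propanol internal standard, GC-FID. Metabolic rate = blood-ethanol decline slope × ratio of dose to extrapolated zero-time blood level. Two rats per experiment.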

[20] = biological target: T2, Alcohol dehydrogenase (Homo sapiens); assay: The compound was tested for the ability to inactivate human liver alcohol dehydrogenase in the presence of 1 mM NAD+K; method in brief: as §1
[21] = biological target: T2, Alcohol dehydrogenase (Homo sapiens); assay: The compound was tested for the ability to inactivate human liver alcohol dehydrogenase in the absence of NAD+(K; method in brief: as §1
[22] = biological target: T2, Alcohol dehydrogenase (Homo sapiens); assay: The compound was tested for the ability to inactivate human liver alcohol dehydrogenase in the presence of 1 mM NAD+(K; method in brief: as §1
[23] = The compound was tested for the ability to inactivate rat liver alcohol dehydrogenase in the presence of NAD+K; method in brief: as §3
[24] = as §6; format: tissue-based; remark: listed apart in the source
Method in brief: (§13)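 Fed male Sprague-Dawley rats (160–200 g) received a single ip saline-suspended reagent dose, then ethanol 2 g/kg ip (40% w/v in saline) 22–24 h afterwards. Liver excised when blood ethanol neared zero, homogenized on ice, centrifuged. Activity = initial rate with ethanol and NAD⁺ minus rate in control assay containing 10 mM pyrazole, expressed per mg protein. Two rats per experiment.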

[25] = biological target: T1, Alcohol dehydrogenase (Equus caballus); assay: The compound was tested for the ability to inactivate horse liver alcohol dehydrogenase in the presence of 0.2 mM NAD+(K
[26] = test system: Alcohol dehydrogenase (Equus caballus); assay: The compound was tested for the ability to inactivate horse liver alcohol dehydrogenase in the presence of 0.2 mM NAD+K
[27] = test system: Alcohol dehydrogenase (Homo sapiens); assay: The compound was tested for the ability to inactivate human liver alcohol dehydrogenase in the presence of 0.2 mM NADH(K
[28] = biological target: T1, Alcohol dehydrogenase (Equus caballus); assay: The compound was tested for the ability to inactivate horse liver alcohol dehydrogenase in the presence of 1 mM NAD+; second order rate constant M-1 min-1
Mus musculus [29] = assay: In vivo inhibition of rate of ethanol metabolism in mice at dose 0.48 mmol/kg; format: functional; method in brief: as §8
[30] = Toxic effect in mice was determined in vivo; format: toxicity, organism-based; conditions: mouse; method in brief: as §10
Mus musculus [31] = assay: In vivo inhibition of ADH activity in mice liver at a dose of 0.48 mmol/kg; format: functional; method in brief: as §5
Mus musculus [32] = assay: In vivo inhibition of recovery of rotarod performance in mice at a dose of 0.48 mM/kg; format: functional; method in brief: as §9
[33] = Toxic effect in rats was determined in vivo; format: toxicity, organism-based; conditions: rat; method in brief: as §11
Rattus norvegicus [34] = assay: In vivo inhibition of rate of ethanol metabolism in rats at dose 0.48 mmol/kg; format: functional; method in brief: as §12
Rattus norvegicus [35] = assay: In vivo inhibition of ADH activity in rat liver at a dose of 0.48 mM/kg; format: functional; method in brief: as §13
[36] = biological target: T1, Alcohol dehydrogenase (Equus caballus); assay: The compound was tested for the ability to inactivate horse liver alcohol dehydrogenase in the presence of 1 mM NAD+K
[37] = as §7; conditions: in the assay text read “0.48 mmol/kg” for “0.13 mmol/kg”; method in brief: as §8

Structure (SMILES)	Rate constant [1] [M⁻¹ s⁻¹]	Rate constant [2] [M⁻¹ s⁻¹]	Rate constant [3] [M⁻¹ s⁻¹]	Rate constant [4] [M⁻¹ s⁻¹]	Rate constant [5] [M⁻¹ s⁻¹]	Rate constant [6] [M⁻¹ s⁻¹]	Rate constant [7] [M⁻¹ s⁻¹]	Rate constant [8] [M⁻¹ s⁻¹]	Rate constant [11] [M⁻¹ s⁻¹]	other results
O=C(CBr)Nc1ccc(-c2ccc(C(=O)O)cc2)cc1	0.4	0.833	58.3	0.717	0.105	0.483	0.417	2.33		
O=C(O)CCCCCCNC(=O)CBr	0.00833	0.112	0.138	0.127		0.183	0.0133	0.0983		
NC(=O)CCCc1ccc(NC(=O)CBr)cc1		0.09		0.6	1	0.583	1.17		2.67	Rate constant [9]: 3.17 M⁻¹ s⁻¹; Rate constant [10]: 2.67 M⁻¹ s⁻¹; inhibition [12]: 21%; inhibition [13]: 21%; Rate constant [14]: 0.667 M⁻¹ s⁻¹; inhibition in vivo at 130 µmol/kg (Mus musculus [15]): 20%; inhibition in vivo at 130 µmol/kg (Mus musculus [16]): 58%; LD50 [17]: 210 µmol/kg; LD50 [18]: 130 µmol/kg; inhibition in vivo at 130 µmol/kg (Rattus norvegicus [19]): 26%; Rate constant [20]: 5.33 M⁻¹ s⁻¹
O=C(O)CCCCCCCNC(=O)CBr	0.12	0.112	0.833	0.0817		0.2	0.0667	0.105		
O=C(O)CCCCCCCCCCNC(=O)CBr	0.05	3.83	23.3	0.147		0.152	0.0667	0.717		
O=C(O)CCCc1ccc(NC(=O)CBr)cc1	2			0.633	0.233		0.533	1.67	0.25	Rate constant [21]: 0.183 M⁻¹ s⁻¹; Rate constant [22]: 2.33 M⁻¹ s⁻¹; Rate constant [23]: 0.533 M⁻¹ s⁻¹; inhibition [24]: 27%; Rate constant [25]: 0.25 M⁻¹ s⁻¹; inhibition in vivo at 130 µmol/kg (Rattus norvegicus [19]): 24%; Rate constant [26]: 0.25 M⁻¹ s⁻¹; Rate constant [27]: 0.085 M⁻¹ s⁻¹
O=C(O)CCCCCCCCCCCNC(=O)CBr	0.0533	2.33	5.33	0.717		0.317	0.0167	2		
O=C(CBr)Nc1ccc(Oc2ccc(C(=O)O)cc2)cc1	0.283	0.433	4.83	2.88	0.183	1.15	0.383	5.33		
O=C(O)CCCCCCCCNC(=O)CBr	0.0817	0.383	4	0.0817		0.2	0.2	0.167		
CC(=O)Nc1ccc(CCCC(N)=O)cc1										Activity [28]: 1500; inhibition in vivo at 480 µmol/kg (Mus musculus [29]): 60%; LD50 [30]: > 480 µmol/kg; inhibition in vivo at 480 µmol/kg (Mus musculus [31]): 43%; Inhibition (Mus musculus [32]): 60%; LD50 [33]: > 480 µmol/kg; inhibition in vivo at 480 µmol/kg (Rattus norvegicus [34]): 0%; Inhibition (Rattus norvegicus [35]): 8%
CS(=O)(=O)OCC(=O)Nc1ccc(CCCC(N)=O)cc1									0.217	Rate constant [36]: 0.4 M⁻¹ s⁻¹; inhibition [12]: 38%; inhibition [37]: 43%; inhibition [24]: 35%; inhibition in vivo at 130 µmol/kg (Mus musculus [16]): 70%; LD50 [17]: > 480 µmol/kg; LD50 [18]: > 480 µmol/kg; inhibition in vivo at 130 µmol/kg (Rattus norvegicus [19]): 15%
NC(=O)CCCc1ccc(NC(=O)CCl)cc1									0.0267	Rate constant [36]: 0.0417 M⁻¹ s⁻¹
O=C(O)CBr	0.0015	0.0133		0.163		0.217	0.0133	0.138		
